Assay results taken from ChEMBL document CHEMBL3091377, “Small molecule fusion inhibitors: design, synthesis and biological evaluation of (Z)-3-(5-(3-benzyl-4-oxo-2-thioxothiazolidinylidene)methyl)-N-(3-carboxy-4-hydroxy)phenyl-2,5-dimethylpyrroles and related derivatives targeting HIV-1 gp41” (Bioorg Med Chem, 2013).
Active and inactive are the calls of the source. The rule behind the calls is not given here.

Assays:
[1] = Cytotoxicity against human MT2 cells after 4 days by XTT assay; type: cell-based
In short: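 XTT assay on MT-2 cells (5 × 10^5/mL mixed with equal volume of compound at graded concentrations). Incubated 4 days, then XTT (1 mg/mL) containing 0.02 µM phenazine methosulphate added. A450 read after 4 h; CC50 calculated as concentration giving 50% cytotoxicity.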

[2] = test system: Human immunodeficiency virus 1; experiment: Antiviral activity against HIV1 3B infected in human MT2 cells assessed as inhibition of p24 antigen production after 4 days by ELISA; type: functional, organism-based; conditions: Human immunodeficiency virus 1, 3B, MT2, 96 h
In short: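 MT-2 cells (1 × 10^4) infected with HIV-1 IIIB at 100 TCID50 in RPMI 1640 with 10% serum (printed "PBS"), compound at graded concentrations overnight. Supernatant then replaced with compound-free medium. Day 4: supernatant lysed in equal volume 5% Triton X-100, p24 quantified by sandwich ELISA against recombinant p24 standard curve. Triplicate; EC50 from percent inhibition.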

[3] = (§1) Inhibition of HIV-1 gp41-mediated 6-helix bundle formation after 30 mins by sandwich ELISA; parameters: species or system Human immunodeficiency virus 1
In short: (§2)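 Peptide N36 (2 µM) preincubated with compound at graded concentrations, 37 °C, 30 min. C34 (2 µM) then added and incubated a further 30 min at 37 °C. Mixture captured on wells coated with rabbit IgG against gp41 six-helix bundle (10 µg/mL); A450 read. Percent inhibition versus no-compound control; IC50 calculated; triplicate.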

[4] = Selectivity index, ratio of CC50 for human MT2 cells to EC50 for HIV1 3B; type: toxicity, cell-based; conditions: read-out: Ratio CC50/EC50
In short: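 Selectivity index calculated as CC50 (XTT, MT-2 cells, 4 days) divided by EC50 (p24 inhibition in HIV-1 IIIB-infected MT-2 cells).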

[5] = test system: Human immunodeficiency virus 1; experiment: Antiviral activity against enfuvirtide-resistant HIV-1 NL4-3 harboring gp41 (36G)V38E/N42S mutation infected in human MT2 cells assessed as inhibition of p24 antigen production after 4 days by ELISA; type: functional, organism-based
In short: (§3)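 1 × 10^4 MT-2 cells infected with virus (100 TCID50) in RPMI 1640 with 10% serum, with or without compound at graded concentrations, overnight. Supernatant then replaced with compound-free medium. Day 4 supernatant lysed with 5% Triton X-100. p24 quantified by HIVIG-capture sandwich ELISA with recombinant p24 standard curve, A450. IC50 by CalcuSyn, triplicate, mean ± SD.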

[6] = test system: Human immunodeficiency virus 1; experiment: Antiviral activity against enfuvirtide-resistant HIV-1 NL4-3 harboring gp41 (36G)V38A/N42T mutation infected in human MT2 cells assessed as inhibition of p24 antigen production after 4 days by ELISA; type: functional, organism-based; in short: as §3
[7] = test system: Human immunodeficiency virus 1; experiment: Antiviral activity against enfuvirtide-resistant HIV-1 NL4-3 harboring gp41 (36G)N42T/N43K mutation infected in human MT2 cells assessed as inhibition of p24 antigen production after 4 days by ELISA; type: functional, organism-based; in short: as §3
[8] = test system: Human immunodeficiency virus 1; experiment: Antiviral activity against enfuvirtide-resistant HIV-1 NL4-3 harboring gp41 (36G)V38A/N42D mutation infected in human MT2 cells assessed as inhibition of p24 antigen production after 4 days by ELISA; type: functional, organism-based; in short: as §3
[9] = test system: Human immunodeficiency virus 1; experiment: Antiviral activity against enfuvirtide-sensitive HIV-1 NL4-3 harboring gp41 (36G)N42S mutation infected in human MT2 cells assessed as inhibition of p24 antigen production after 4 days by ELISA; type: functional, organism-based; in short: as §3
[10] = test system: Human immunodeficiency virus 1; experiment: Antiviral activity against enfuvirtide-resistant HIV-1 NL4-3 harboring gp41 (36G)V38A mutation infected in human MT2 cells assessed as inhibition of p24 antigen production after 4 days by ELISA; type: functional, organism-based; in short: as §3
[11] = test system: Human immunodeficiency virus 1; experiment: as §1; in short: as §2
[12] = test system: Human immunodeficiency virus 1; experiment: Ratio of IC50 for enfuvirtide-resistant HIV-1 NL4-3 harboring gp41 (36G)V38A/N42D mutation to IC50 for enfuvirtide-sensitive HIV-1 NL4-3 harboring gp41 (36G)N42S mutation; type: functional
In short: (§4)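 MT-2 cells (1 × 10^4) were infected overnight in RPMI 1640 with 100 TCID50 of the NL4-3 (36G) N42S or mutant strain, with graded compound. Medium was then replaced without compound. On day 4, supernatant was lysed in 5% Triton X-100 and p24 measured by HIVIG-capture ELISA (A450, recombinant p24 standard). IC50 was taken from triplicates, and the ratio was mutant IC50 over N42S IC50.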

[13] = test system: Human immunodeficiency virus 1; experiment: Ratio of IC50 for enfuvirtide-resistant HIV-1 NL4-3 harboring gp41 (36G)N42T/N43K mutation to IC50 for enfuvirtide-sensitive HIV-1 NL4-3 harboring gp41 (36G)N42S mutation; type: functional; in short: as §4
[14] = test system: Human immunodeficiency virus 1; experiment: Ratio of IC50 for enfuvirtide-resistant HIV-1 NL4-3 harboring gp41 (36G)V38E/N42S mutation to IC50 for enfuvirtide-sensitive HIV-1 NL4-3 harboring gp41 (36G)N42S mutation; type: functional; in short: as §4
[15] = test system: Human immunodeficiency virus 1; experiment: Ratio of IC50 for enfuvirtide-resistant HIV-1 NL4-3 harboring gp41 (36G)V38A mutation to IC50 for enfuvirtide-sensitive HIV-1 NL4-3 harboring gp41 (36G)N42S mutation; type: functional; in short: as §4
[16] = test system: Human immunodeficiency virus 1; experiment: Ratio of IC50 for enfuvirtide-resistant HIV-1 NL4-3 harboring gp41 (36G)V38A/N42T mutation to IC50 for enfuvirtide-sensitive HIV-1 NL4-3 harboring gp41 (36G)N42S mutation; type: functional; in short: as §4

Row | Compound | CC50 at 96 h [1] [µM] | EC50 [2] [µM] | IC50 [3] [µM] | selectivity ratio [4] | other results
1 | Cc1cc(/C=C2\SC(=S)N(Cc3cccc(Br)c3)C2=O)c(C)n1-c1ccc(O)c(C(=O)O)c1 | 48.2 | 32.4 | 7.8 | 1.5 | 
2 | Cc1cc(/C=C2\SC(=S)N(Cc3cccc(C(F)(F)F)c3)C2=O)c(C)n1-c1ccc(O)c(C(=O)O)c1 | 26.3 | 3.9 | 9.2 | 6.7 | 
3 | Cc1cc(/C=C2\SC(=S)N(Cc3cccc(C(=O)O)c3)C2=O)c(C)n1-c1ccc(O)c(C(=O)O)c1 | > 100 | 12.1 | 20.8 | > 8.3 | 
4 | COC(=O)c1cccc(CN2C(=O)/C(=C/c3cc(C)n(-c4ccc(O)c(C(=O)O)c4)c3C)SC2=S)c1 | 38.5 | 0.3 | 1.8 | 128 | IC50 [5]: 3.37 µM; IC50 [6]: 2.82 µM; IC50 [7]: 2.02 µM; IC50 [8]: 0.725 µM; IC50 [9]: 2.22 µM; IC50 [10]: 1.74 µM
5 | Cc1cc(/C=C2\SC(=S)N(CCc3ccccc3)C2=O)c(C)n1-c1ccc(O)c(C(=O)O)c1 | 26 | 6.2 | 12.5 | 4.2 | 
6 | Cc1cc(/C=C2\SC(=S)N(Cc3ccccc3)C2=O)c(C)n1-c1ccc(Cl)c(C(=O)O)c1 | 68.3 | 19.1 | 34.3 | 3.6 | 
7 | Cc1cc(/C=C2\SC(=S)N(Cc3ccc(Br)cc3)C2=O)c(C)n1-c1ccc(O)c(C(=O)O)c1 | 94.4 | 42.7 | 10.3 | 2.2 | 
8 | Cc1cc(/C=C2\SC(=S)N(Cc3ccccc3)C2=O)c(C)n1-c1ccc(O)c(C(=O)O)c1 | 159 | 3.2 | 11.9 | 50.2 | 
9 | COc1ccc(CN2C(=O)/C(=C/c3cc(C)n(-c4ccc(O)c(C(=O)O)c4)c3C)SC2=S)cc1 | 75.3 | 19.8 | 0.9 | 3.8 | 
10 | Cc1cc(/C=C2\SC(=S)N(c3ccccc3)C2=O)c(C)n1-c1ccc(O)c(C(=O)O)c1 | > 100 | 35.6 |  | > 2.8 | inhibition [11]: inactive
11 | Cc1cc(/C=C2\SC(=S)N(Cc3ccc(C(F)(F)F)cc3)C2=O)c(C)n1-c1ccc(O)c(C(=O)O)c1 | 45.9 | 17.2 | 18.8 | 2.7 | 
12 | COC(=O)c1ccc(CN2C(=O)/C(=C/c3cc(C)n(-c4ccc(O)c(C(=O)O)c4)c3C)SC2=S)cc1 | 36.9 | 1.5 | 1.8 | 24.6 | IC50 [5]: 2.75 µM; IC50 [6]: 1.67 µM; IC50 [7]: 2.3 µM; IC50 [8]: 2.2 µM; IC50 [9]: 2.01 µM; IC50 [10]: 4.85 µM
13 | Cc1cc(/C=C2\SC(=S)N(Cc3ccccc3C(F)(F)F)C2=O)c(C)n1-c1ccc(O)c(C(=O)O)c1 | 28.8 | 29.1 | 22.6 | 1 | 
14 | Cc1cc(/C=C2\SC(=S)N(Cc3ccc(C(=O)O)cc3)C2=O)c(C)n1-c1ccc(O)c(C(=O)O)c1 | 105 | 7.1 | 68 | 14.7 | 
15 | COc1cccc(CN2C(=O)/C(=C/c3cc(C)n(-c4ccc(O)c(C(=O)O)c4)c3C)SC2=S)c1 | 102 | 23.5 | 2.1 | 4.4 | 
16 | enfuvirtide |  |  |  |  | IC50 [5]: > 2 µM; IC50 [6]: 1.66 µM; Ratio IC50 [12]: >20; IC50 [7]: > 2 µM; Ratio IC50 [13]: >20; Ratio IC50 [14]: >20; Ratio IC50 [15]: >20; IC50 [8]: 1.54 µM; IC50 [9]: 0.077 µM; IC50 [10]: > 2 µM; Ratio IC50 [16]: >20
17 | Cc1cc(/C=C2\SC(=S)N(Cc3ccc(C(C)(C)C)cc3)C2=O)c(C)n1-c1ccc(O)c(C(=O)O)c1 | 55.2 | 0.9 | 2.6 | 61.3 | IC50 [5]: 2.67 µM; IC50 [6]: 1.78 µM; IC50 [7]: 1.96 µM; IC50 [8]: 2.02 µM; IC50 [9]: 0.473 µM; IC50 [10]: 4.25 µM
18 | Cc1cc(/C=C2\SC(=S)N(Cc3ccccc3)C2=O)c(C)n1-c1cccc(C(=O)O)c1 | 83.4 | 15.3 | 45.7 | 5.5 | 
19 | Cc1ccc(C)n1-c1ccc(O)c(C(=O)O)c1 |  | 0.7 | 37.4 | 191 | 
20 | Cc1cc(/C=C2\SC(=S)N(Cc3ccccc3Br)C2=O)c(C)n1-c1ccc(O)c(C(=O)O)c1 | 25.7 | 41.1 |  | 0.6 | 
